As usually defined, the IC50 is the concentration at which inhibition is half-maximal. Broadly, the Kd is the constant that tells how readily two partners part at equilibrium. As usually defined, the inhibition is the relative decrease from the control value, in per cent.

The structures appear in SMILES notation.

For assay [1], the target named is T1, Betaine--homocysteine S-methyltransferase 1 (Homo sapiens, UniProt Q93088).
T1 sequence (Q93088 whole entry): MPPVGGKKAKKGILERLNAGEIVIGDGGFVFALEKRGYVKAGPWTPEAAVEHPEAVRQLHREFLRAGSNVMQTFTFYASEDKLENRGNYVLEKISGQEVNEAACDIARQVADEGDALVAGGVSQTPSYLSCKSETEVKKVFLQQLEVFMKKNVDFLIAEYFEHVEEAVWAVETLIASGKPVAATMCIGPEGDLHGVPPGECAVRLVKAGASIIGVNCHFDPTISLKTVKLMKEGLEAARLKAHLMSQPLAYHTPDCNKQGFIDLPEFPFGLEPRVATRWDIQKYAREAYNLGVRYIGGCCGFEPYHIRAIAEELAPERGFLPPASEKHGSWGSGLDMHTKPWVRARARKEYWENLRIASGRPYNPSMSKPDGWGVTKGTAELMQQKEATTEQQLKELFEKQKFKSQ
Briefly: Inhibition of human recombinant BHMT expressed in Escherichia coli using 2 mM betaine and 1 mM DL-homocysteine as substrate. An outline of the steps: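 Same radiometric Dowex assay as for percent inhibition (0.2 μM enzyme, pH 7.5 K-phosphate, 37 °C, 30 min), but with 1 mM DL-homocysteine and 2 mM 14C-betaine. Ten inhibitor concentrations in duplicate per curve, IC50 by nonlinear regression. Three independent experiments, mean ± SEM.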

The target in assay [2] is T1, Betaine--homocysteine S-methyltransferase 1. Briefly: Binding affinity to human recombinant BHMT expressed in Escherichia coli by isothermal titration calorimetry. The gist of the method: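 ITC at 25 °C in 50 mM HEPES/NaOH, ACES/NaOH or Tris/HCl, pH 7.5, with 5 mM β-mercaptoethanol, no substrates present. 9 μL aliquots of 50 μM ligand injected into 5.1 μM protein (monomer, quantified by amino acid analysis after dialysis) until saturation. Heats corrected for dilution using buffer-only injections and fitted to the integrated heats.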
On the technique in general: In ITC the heat of successive injections is recorded.

Assay [3] concerns the target T2, Betaine--homocysteine S-methyltransferase 1 (Homo sapiens) (UniProt Q93088).
T2 sequence (whole entry): T1 sequence (Q93088 whole entry)
Briefly: Inhibition of human recombinant BHMT expressed in Escherichia coli at 20 uM using 0.25 mM betaine and 0.1 mM DL-homocysteine as substrate. The gist of the method: (§1)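 Radiometric assay with 0.2 μM enzyme, preincubated with inhibitor, then 100 μM DL-homocysteine (fresh from thiolactone) and 250 μM [methyl-14C]betaine. Run in 50 mM K-phosphate pH 7.5 with 10 mM β-mercaptoethanol, 37 °C, 30 min; stopped on ice. […] Enzyme-free blanks subtracted; triplicates; activity expressed relative to no-inhibitor control.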

Assay [4] has as its target T2, Betaine--homocysteine S-methyltransferase 1 (Homo sapiens). Briefly: Inhibition of human recombinant BHMT expressed in Escherichia coli at 1 uM using 0.25 mM betaine and 0.1 mM DL-homocysteine as substrate. An outline of the steps:
as §1

Regarding `CC(C)(CCSCC[C@@H](N)C(=O)O)CC(=O)O`, in assay [1], the IC50 was determined as 701 nM.
As to `CC(C)(CCSCC[C@H](N)C(=O)O)CC(=O)O`, in assay [1], the IC50 came out at 64 nM. The Kd in assay [2] was 51 nM.
For `C[C@@H](NCCSCCC(N)C(=O)O)C(=O)O` (mixture of isomers), in assay [3], the inhibition is 15.5%.
Still for that read-out and setting: under `C[C@H](NCCSCCC(N)C(=O)O)C(=O)O` (mixture of isomers) stands 19.8%.
On to `CC(C)(CCSCCC(N)C(=O)O)CC(=O)O` (racemic), for which the figures for the inhibition in assay [3] and in assay [4] were 100% and 98.1%, respectively. Also, the IC50 in assay [1] turned out to be 84 nM.
In the same order, the values of `NC(CC[Se]CCCCC(=O)O)C(=O)O` (racemic) are 100%, 94.3% and 649 nM.
In the case of `NC(CCSCSCCC(=O)O)C(=O)O` (racemic), the figures for the inhibition in assay [3] and in assay [4] were 97.6% and 26.3%, respectively. In addition, the IC50 in assay [1] came out at 3260 nM.
In the same order, the values of `C[C@@H](CCSCC[C@@H](N)C(=O)O)CC(=O)O` (racemic) are 100%, 97.8% and 139 nM.
In the same order, the values of `CN(CCSCCC(N)C(=O)O)CC(=O)O` (racemic) are 98.5%, 58.9% and 2500 nM.
On to `CN(CCCSCCC(N)C(=O)O)CC(=O)O` (racemic), for which the inhibition came to 79% in assay [3] and 22.4% in assay [4].
In the same order, the values of `C[N+](C)(CCCSCCC(N)C(=O)O)CC(=O)[O-]` (racemic) are 3.3% and 0%.
Take `C[N+](C)(CCSCCC(N)C(=O)O)CC(=O)[O-]` (racemic): the inhibition in assay [3] is 23.8%; in assay [4], 5.1%.
For `C[N+](C)(CSCCC(N)C(=O)O)CC(=O)[O-]` (racemic), the inhibition in assay [3] and in assay [4] was 0% throughout.
On to `NC(CCCCCCCC(=O)O)C(=O)O` (racemic), for which the inhibition in assay [3] was 2.11%.
Regarding `NC(CCCSCCCC(=O)O)C(=O)O` (racemic), the inhibition in assay [3] was 5.4%.
The same measure, in the same setting: under `NC(CCOCCCCC(=O)O)C(=O)O` (racemic) stands 9.8%.
Take `NC(CCSCCNCC(=O)O)C(=O)O` (racemic): in assay [3], the inhibition came out at 37.1%.
The same measure, in the same setting: under `NC(CCSCCNCCC(=O)O)C(=O)O` (racemic) stands 0%; under `NC(CCSSCCCC(=O)O)C(=O)O` (racemic), 19.1%.

Source of the values: ChEMBL document CHEMBL1137014, “Structure-activity study of new inhibitors of human betaine-homocysteine S-methyltransferase” (J Med Chem, 2009).
